# “And” between values parts separate entries of the source, which are not always exact repeats. Equal entries are not always repeated.
# Experiments:
# Rattus norvegicus [1] = assay: Compound was tested in vivo against chronic adjuvant arthritic rat by prophylactic inhibition 2 degree paw. Relative potency with respect to (8-Benzyl-5-hydroxy-1,3-dimethyl-6-propyl-1H,8H-1,3,4b,8,9-pentaaza-fluorene-2,4,7-trione); type: functional
# Rattus norvegicus [2] = assay: Tested in vivo for antiinflammatory activity against chronic adjuvant arthritic rat by prophylactic inhibition 1 degree paw after peroral administration of 9 mg/kg of dose; type: functional; settings: route oral
# Outline: (§1)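 Prophylactic regimen, rats. Adjuvant is heat-killed Mycobacterium tuberculosis ground to a fine powder in paraffin oil (6 mg/mL); 0.1 mL is injected into the left hind paw. Oral drug is given 1 h before adjuvant challenge, then for 21 consecutive days; controls receive methyl cellulose. Left (1°) and right (2°) hind paw volumes are measured by plethysmograph.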
# Rattus norvegicus [3] = assay: Tested in vivo for antiinflammatory activity against chronic adjuvant arthritic rat by prophylactic inhibition 2 degree paw after peroral administration of 9 mg/kg of dose; type: functional; settings: route oral; outline: as §1
# Rattus norvegicus [4] = assay: Compound was tested in vivo for antiinflammatory activity against chronic adjuvant arthritic rat by prophylactic inhibition 2 degree paw after peroral administration of 36 mg/kg of dose; settings: po
# Rattus norvegicus [5] = assay: In vivo antiinflammatory activity against rats by RPAR(reverse passive Arthus reaction) synovitis method; type: functional; parameters: concentration or dose not given beside the values
# Outline: (§2)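 Lewis rats, oral drug or placebo 1 h before iv BSA (2.28 mg in saline), then intraarticular rabbit anti-BSA (0.54 mg) into one knee and saline into the other, under light anesthesia. Second oral dose at 3 h; the total of both doses is the calculated dose. About 17 h after induction, subpatellar tissue with synovium is excised and weighed. Response is antibody-minus-saline knee weight, tested by analysis of variance.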
# Rattus norvegicus [6] = assay: Compound was tested in vivo for antiinflammatory activity against chronic adjuvant arthritic rat by prophylactic inhibition 1 degree paw after peroral administration of 36 mg/kg of dose; settings: po
# Rattus norvegicus [7] = assay: Compound was tested in vivo for antiinflammatory activity against chronic adjuvant arthritic rat by prophylactic inhibition 2 degree paw after peroral administration of 18 mg/kg of dose; settings: po
# Rattus norvegicus [8] = species on record: Rattus norvegicus; assay: Antiinflammatory activity by immune response to collagen II antigen in rats antibody titer was determined by passive hemagglutinination; type: functional
# Outline: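 In rats with bovine type II collagen/incomplete Freund's adjuvant arthritis, the antibody response to collagen II was titred by passive hemagglutination. The delayed-type hypersensitivity component, ear thickness 24 h after intrapinna antigen, was read at day 21.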
# Rattus norvegicus [9] = assay: Antiinflammatory activity against collagen II arthritis in rats, activity% inhibition in injected paw edema; type: functional; parameters: concentration or dose not given beside the values
# Outline: (§3)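 Rats immunised with bovine articular-cartilage type II collagen (dissolved in 0.01 M AcOH for 24 h at 4 °C, dialysed against saline) mixed in equal volume with incomplete Freund's adjuvant. Paws were examined weekly for 7 weeks. An animal counted as arthritic at Δ paw volume ≥8.0 (injected paw) or ≥4.0 (noninjected paw). Bone lesions were scored on lateral-projection foot radiographs. 16 rats/group.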
# Rattus norvegicus [10] = assay: Antiinflammatory activity on the development of collagen II arthritis in rats, measured based on animals positive for arthritis by the presence of paw edema; type: functional; outline: as §3
# Rattus norvegicus [11] = assay: Compound was tested in vivo for antiinflammatory activity against chronic adjuvant arthritic rat by therapeutic inhibition 2 degree paw after peroral administration of 9 mg/kg of dose; type: functional; settings: route oral
# Rattus norvegicus [12] = assay: Compound was tested in vivo for antiinflammatory activity against chronic adjuvant arthritic rat by therapeutic inhibition 2 degree paw after peroral administration of 36 mg/kg of dose; settings: route oral
# Rattus norvegicus [13] = assay: Compound was tested in vivo for antiinflammatory activity against chronic adjuvant arthritic rat by prophylactic inhibition 2 degree paw after peroral administration of 36 mg/kg of dose; type: functional
# [14] = biological target: T1, Polyunsaturated fatty acid 5-lipoxygenase (Rattus norvegicus) (UniProt P12527); assay: In vitro inhibitory activity against Lipoxygenase in rat neutrophils at a dose of 50 uM
# T1 sequence (whole entry): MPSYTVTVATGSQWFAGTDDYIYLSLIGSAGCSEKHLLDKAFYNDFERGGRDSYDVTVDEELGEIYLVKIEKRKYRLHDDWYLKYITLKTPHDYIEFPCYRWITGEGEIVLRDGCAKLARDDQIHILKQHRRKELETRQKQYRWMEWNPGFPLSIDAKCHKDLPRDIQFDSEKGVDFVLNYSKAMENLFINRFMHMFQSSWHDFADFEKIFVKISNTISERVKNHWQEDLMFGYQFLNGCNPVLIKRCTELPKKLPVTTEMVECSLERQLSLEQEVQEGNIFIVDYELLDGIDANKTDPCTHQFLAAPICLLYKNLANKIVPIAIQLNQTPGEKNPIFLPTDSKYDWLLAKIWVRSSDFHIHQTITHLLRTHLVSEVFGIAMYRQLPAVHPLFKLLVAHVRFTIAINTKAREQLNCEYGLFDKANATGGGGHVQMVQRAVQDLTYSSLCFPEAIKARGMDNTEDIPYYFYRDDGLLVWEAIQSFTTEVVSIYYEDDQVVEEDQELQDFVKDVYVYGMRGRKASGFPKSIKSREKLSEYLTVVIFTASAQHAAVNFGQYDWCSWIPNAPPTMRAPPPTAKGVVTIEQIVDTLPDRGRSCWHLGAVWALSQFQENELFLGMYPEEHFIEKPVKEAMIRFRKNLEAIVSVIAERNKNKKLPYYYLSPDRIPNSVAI
# Outline: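 Neutrophils come from the 4 h pleural exudate of male Wistar-Lewis rats given iv BSA plus intrapleural rabbit anti-BSA IgG. Cells are washed, red cells lysed with NH4Cl, and resuspended at about 5×10^6 cells/0.1 mL in Tris pH 7.4 with NaCl and 1 mM CaCl2. Cells are preincubated with compound 4 min at room temperature.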
# Rattus norvegicus [15] = assay: Compound was tested in vivo for antiinflammatory activity against chronic adjuvant arthritic rat by therapeutic inhibition 1 degree paw after peroral administration of 9 mg/kg of dose; type: functional; settings: route oral
# Rattus norvegicus [16] = assay: Compound was tested in vivo for antiinflammatory activity against chronic adjuvant arthritic rat by prophylactic inhibition 2 degree paw after peroral administration of 18 mg/kg of dose; type: functional; settings: route oral
# Outline: (§4)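 Prophylactic adjuvant arthritis: heat-killed Mycobacterium tuberculosis powder in paraffin oil (6 mg/mL), 0.1 mL injected into the left hind paw. Drug given orally 1 h before adjuvant, then for 21 consecutive days; controls received methyl cellulose. Left (1°) and right (2°) hind paw volumes were measured by plethysmograph.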
# Rattus norvegicus [17] = assay: Compound was tested in vivo for antiinflammatory activity against chronic adjuvant arthritic rat by prophylactic inhibition 1 degree paw after peroral administration of 36 mg/kg of dose; type: functional
# Rattus norvegicus [18] = assay: Antiinflammatory activity against collagen II arthritis in rats, activity % inhibition in noninjected paw edema; type: functional; parameters: concentration or dose not given beside the values; outline: as §3
# Rattus norvegicus [19] = assay: Compound was tested in vivo for antiinflammatory activity against chronic adjuvant arthritic rat by prophylactic inhibition 1 degree paw after peroral administration of 18 mg/kg of dose; type: functional; outline: as §4
# Rattus norvegicus [20] = species on record: Rattus norvegicus; assay: Delayed Type hypersensitivity (DTH) is measured by increase in ear thickness 24 hours after antigen injection into pinna; type: functional
# Rattus norvegicus [21] = assay: Compound was tested in vivo for antiinflammatory activity against chronic adjuvant arthritic rat by therapeutic inhibition 2 degree paw. Relative potency with respect to (8-Benzyl-5-hydroxy-1,3-dimethyl-6-propyl-1H,8H-1,3,4b,8,9-pentaaza-fluorene-2; type: functional
# [22] = biological target: Cyclooxygenase (Rattus norvegicus) (UniProt P35355+Q63921); assay: In vitro inhibitory activity against Prostaglandin G/H synthase in rat neutrophils at a dose of 50 uM
# Rattus norvegicus [23] = species on record: Rattus norvegicus; assay: Antiinflammatory activity on the development of collagen II arthritis in rats, measured based on animals positive for arthritis by the presence of bone lesions; type: functional; outline: as §3
# Rattus norvegicus [24] = assay: Compound was tested in vivo for antiinflammatory activity against chronic adjuvant arthritic rat by therapeutic inhibition 1 degree paw after peroral administration of 36 mg/kg of dose; settings: route oral
# Rattus norvegicus [25] = assay: Compound was tested in vivo for antiinflammatory activity against chronic adjuvant arthritic rat by prophylactic inhibition 2 degree paw after peroral administration of 10 mg/kg of dose; type: functional; settings: route oral; outline: as §4
# Rattus norvegicus [26] = assay: Compound was tested in vivo for antiinflammatory activity against chronic adjuvant arthritic rat by prophylactic inhibition 1 degree paw after peroral administration of 10 mg/kg of dose; type: functional; settings: route oral; outline: as §4
# Rattus norvegicus [27] = assay: Compound was tested in vivo for antiinflammatory activity against rats by RPAR(reverse passive Arthus reaction) synovitis method ata dose of 50 mg/kg, po; type: functional; outline: as §2
smiles,measurement,setting,value
CCCCc1c(O)n(Cc2ccccc2)c2nc3c(c(=O)n(C)c(=O)n3C)n2c1=O,Relative potency,Rattus norvegicus [1],2.1
same,inhibition in vivo at 9 mg/kg,Rattus norvegicus [2],17%
same,inhibition in vivo at 9 mg/kg,Rattus norvegicus [3],55%
same,inhibition in vivo at 36 mg/kg,Rattus norvegicus [4],79%
same,Inhibition,Rattus norvegicus [5],48%
same,inhibition in vivo at 36 mg/kg,Rattus norvegicus [6],52%
same,inhibition in vivo at 18 mg/kg,Rattus norvegicus [7],64%
CCCc1c(O)n(Cc2ccccc2)c2nc3c(c(=O)n(C)c(=O)n3C)n2c1=O,Relative potency,Rattus norvegicus [1],1
same,inhibition in vivo at 9 mg/kg,Rattus norvegicus [2],16%
same,Antibody titer,Rattus norvegicus [8],9.2
same,inhibition in vivo at 9 mg/kg,Rattus norvegicus [3],38%
same,Inhibition,Rattus norvegicus [9],9.6%
same,Positive,Rattus norvegicus [10],26.7%
same,inhibition in vivo at 9 mg/kg,Rattus norvegicus [11],15%
same,Inhibition,Rattus norvegicus [12],77%
same,inhibition in vivo at 36 mg/kg,Rattus norvegicus [13]; po,78%
same,inhibition,[14],0% and 5%
same,Inhibition,Rattus norvegicus [5],33%
same,inhibition in vivo at 9 mg/kg,Rattus norvegicus [15],17%
same,inhibition in vivo at 18 mg/kg,Rattus norvegicus [16],52%
same,inhibition in vivo at 36 mg/kg,Rattus norvegicus [17]; po,59%
same,Inhibition,Rattus norvegicus [18],37.5%
same,inhibition in vivo at 18 mg/kg,"Rattus norvegicus [19]; Rattus norvegicus, po",41%
same,Inhibition,"Rattus norvegicus [19]; route oral, 18 mg/kg",41%
same,DTH,Rattus norvegicus [20],0.0464 mm
same,Relative potency,Rattus norvegicus [21],1
same,inhibition,[22],43%
same,Positive,Rattus norvegicus [23],26.7%
same,Inhibition,Rattus norvegicus [24],64%
C=CCc1c(O)n(Cc2ccccc2)c2nc3c(c(=O)n(C)c(=O)n3C)n2c1=O,inhibition in vivo at 10 mg/kg,Rattus norvegicus [25],16%
same,inhibition,[14],16% and 20%
same,inhibition in vivo at 10 mg/kg,Rattus norvegicus [26],16%
same,Inhibition,Rattus norvegicus [5],29%
same,inhibition,[22],16%
CCCc1c(O)n(C(C)c2ccccc2)c2nc3c(c(=O)n(C)c(=O)n3C)n2c1=O (stereo unspecified),inhibition in vivo at 50 mg/kg,Rattus norvegicus [27],0%
Cc1c(O)n(Cc2ccccc2F)c2nc3c(c(=O)n(C)c(=O)n3C)n2c1=O,inhibition in vivo at 50 mg/kg,Rattus norvegicus [27],0%
Cn1c(=O)c2c(nc3n(Cc4ccccc4)c(O)c(CC=C4CCCCC4)c(=O)n23)n(C)c1=O,inhibition in vivo at 36 mg/kg,Rattus norvegicus [13]; route oral,39%
same,inhibition,[14],10% and 9%
same,Inhibition,Rattus norvegicus [5],7%
same,inhibition in vivo at 36 mg/kg,Rattus norvegicus [17]; route oral,6%
same,inhibition,[22],0%
